Assay results from paper PMC3051377 (British Journal of Pharmacology, 2011).

Tests used:
[1] = test system: G-proteins in GDP-less membranes of CHO-M2 cells; assay: Kinetics of [35S]GTPγS binding to GDP-less membranes; set-up: species or system Chinese hamster
Summary of the method: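 GDP-less CHO-M2 membranes, 30°C. Association of 1 nM [³⁵S]GTPγS was measured after 20 min pre-incubation with buffer or 100 µM agonist, ±50 µM GDP. For dissociation, membranes were preloaded 90 min with 1 nM [³⁵S]GTPγS ±50 µM GDP, then chased with 1 µM GTPγS alone or with agonist. Filtration on glass-fibre filters, scintillation counting. Three experiments in quadruplicate; exponential association/dissociation fits.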

[2] = molecular target: T1, M2 receptor-G-protein complex (Homo sapiens, UniProt P08172); assay type: binding
T1 sequence (P08172 1-466): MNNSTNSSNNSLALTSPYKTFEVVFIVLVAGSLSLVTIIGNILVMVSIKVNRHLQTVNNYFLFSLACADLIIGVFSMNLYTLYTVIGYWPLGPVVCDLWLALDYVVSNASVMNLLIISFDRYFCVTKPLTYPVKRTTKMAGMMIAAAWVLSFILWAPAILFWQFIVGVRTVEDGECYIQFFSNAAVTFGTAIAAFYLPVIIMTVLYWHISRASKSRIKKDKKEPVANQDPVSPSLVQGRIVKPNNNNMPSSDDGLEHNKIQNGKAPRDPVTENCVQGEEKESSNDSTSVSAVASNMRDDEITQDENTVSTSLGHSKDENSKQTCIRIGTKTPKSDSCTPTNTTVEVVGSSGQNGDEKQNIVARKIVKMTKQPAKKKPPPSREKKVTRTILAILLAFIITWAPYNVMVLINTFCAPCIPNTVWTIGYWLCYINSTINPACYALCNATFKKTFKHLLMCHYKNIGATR

[3] = test system: G-proteins in GDP-less membranes of CHO-M2 cells; assay: Kinetics of [3H]GDP binding to GDP-less membranes; set-up: species or system Chinese hamster; conditions: 100 nM NMS (Figure 4 right)
Summary of the method: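 GDP-less CHO-M2 membranes, 30°C. Association of 500 nM [³H]GDP was measured after 20 min pre-incubation with buffer, 10 or 100 µM agonist, or 0.1 µM antagonist. For dissociation, membranes were prelabelled with 500 nM [³H]GDP for 180 min, then chased with 50 µM GDP alone or with ligand. Slow and fast rate constants came from biphasic fits.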

[4] = molecular target: T2, human M2 muscarinic receptor (Homo sapiens, UniProt P08172); assay: Agonist-stimulated [35S]GTPγS binding to membranes from M2 CHO cells; assay type: biochemical
T2 sequence (P08172 1-466): T1 sequence (P08172 1-466)

Gi/o G-proteins [5] = molecular target: T3, Gi/o G-proteins (Homo sapiens, UniProt P08172); assay: biochemical; assay type: biochemical, Chinese hamster
T3 sequence (P08172 1-466): T1 sequence (P08172 1-466)

[6] = molecular target: T2, human M2 muscarinic receptor; assay: Competition of agonists with 1 nM [3H]NMS binding
Gq/11 G-proteins [7] = molecular target: T4, Gq/11 G-proteins (Homo sapiens, UniProt P08172); assay: [35S]GTPγS binding to Gq/11 G-proteins; assay type: biochemical, Chinese hamster; conditions: Gq/11, text
T4 sequence (P08172 1-466): T1 sequence (P08172 1-466)

Gs/olf G-proteins [8] = molecular target: T5, Gs/olf G-proteins (Homo sapiens, UniProt P08172); assay: biochemical; assay type: biochemical, Chinese hamster
T5 sequence (P08172 1-466): T1 sequence (P08172 1-466)

Gs/olf G-proteins [9] = molecular target: T5, Gs/olf G-proteins; assay: biochemical; assay type: binding, Chinese hamster
[10] = molecular target: T1, M2 receptor-G-protein complex; assay type: binding; conditions: Eqn 8, GDP-less membranes, 1 nM [3H]NMS
Gi/o G-proteins [11] = molecular target: T3, Gi/o G-proteins; assay: biochemical; assay type: binding, Chinese hamster
Gq/11 G-proteins [12] = molecular target: T4, Gq/11 G-proteins; assay type: binding, Chinese hamster; conditions: Gq/11, 10 µM [3H]GDP
[13] = 1 nM [35S]GTPγS, GDP-less membranes, no GDP, no ligand
[14] = NMS (100 nM), presence of 50 µM GDP

For `Nc1nc2c(ncn2[C@@H]2O[C@H](COP(=O)(O)OP(=O)(O)OP(O)(O)=S)[C@@H](O)[C@H]2O)c(=O)[nH]1` [GTPγS, guanosine-5′-γ−thiotriphosphate], which Beq [1, 13] is on record?
Its Beq is 5.66 ± 0.22 fmol·µg^−1protein.

And the koff [1, 13]?
Its koff is 9e-05 ± 3.61e-06 s⁻¹.

For `C[N+]1(C)[C@@H]2C[C@@H](OC(=O)[C@H](CO)c3ccccc3)C[C@H]1[C@@H]1O[C@@H]12` [NMS, N-methylscopolamine], which “effect on [3H]GDP binding” value ([2]; 10 µM [3H]GDP, increasing ligand concentration) is on record?
The value was “did not affect”.

What about the “cooperativity between NMS and GDP” value ([2]; Figures 6 and 7) of the same compound?
The value was “neutral”.

What about the “effect on GDP dissociation” value [3] of the same compound?
Its value is “only slightly slows down”.

And the “Beq of [35S]GTPγS” value ([1]; GDP-less membranes, 50 µM GDP +100 nM NMS)?
Its value is 1.20 ± 0.11 fmol·µg^−1protein.

And the “effect on dissociation kinetics of [35S]GTPγS” value [1, 14]?
Its value is “did not change”.

What about the “slowing of association of [35S]GTPγS” value [1, 14] of the same compound?
The value was 25%.

What about the “behaviour in [35S]GTPγS binding” value ([4]; Figures 1 and 8) of the same compound?
The value was “inverse agonist”.

`O=C1CCCN1CC#CCN1CCCC1` [Oxotremorine] was tested. Which “factor of cooperativity α between binding of [3H]GDP and agonist (pα)” value ([2]; 10 µM [3H]GDP, GDP-less membranes, n=3) did it give?
Its value is −1.8 ± 0.1.

And the EC50 (Gi/o G-proteins [5])?
The EC50 was 933 nM.

And the EMAX (Gi/o G-proteins [5]; Gi/o)?
The EMAX was 2.72 ± 0.05 fold increase over basal binding.

What about the “flow[%]” value ([6]; Control (crude membranes), fraction of receptors in low-affinity state) of the same compound?
The value was 66 ± 8%.

And the “flow[%]” value ([6]; GDP-less membranes)?
Its value is 13 ± 4 %.

And the “change of high-affinity KI in GDP-less membranes vs control” value ([6]; GDP-less vs control membranes)?
Its value is “not changed”.

What about the Ki ([6]; pKi high, Control (crude membranes)) of the same compound?
Its Ki is 11.7 nM.

And the Ki ([6]; pKi high, GDP-less membranes)?
Its Ki is 11.2 nM.

And the Ki ([6]; pKi, +1 µM GTPγS, monophasic)?
The Ki was 550 nM.

And the Ki ([6]; pKi, +50 µM GDP, monophasic)?
Its Ki is 417 nM.

And the “stimulation of [35S]GTPγS binding” value (Gq/11 G-proteins [7])?
The value was “no stimulation”.

What about the EC50 (Gs/olf G-proteins [8]) of the same compound?
Its EC50 is 7410 nM.

And the EMAX (Gs/olf G-proteins [8]; Gs/olf)?
Its EMAX is 1.53 ± 0.01 fold increase over basal binding.

And the Kd (Gs/olf G-proteins [9])?
Its Kd is 10.7 nM.

What about the pα (Gs/olf G-proteins [9]; Gs/olf, cooperativity between agonist and [3H]GDP binding) of the same compound?
The pα was −0.78 ± 0.08.

And the “reduction of agonist affinity by GDP (factor of cooperativity β)” value [10]?
Its value is 60 fold.

And the Kd (Gi/o G-proteins [11])?
Its Kd is 11.7 nM.

And the pα (Gi/o G-proteins [11]; Gi/o, cooperativity between agonist and [3H]GDP binding)?
Its pα is −2.1 ± 0.2.

What about the “effect on [3H]GDP equilibrium binding” value (Gq/11 G-proteins [12]) of the same compound?
Its value is “no effect”.

And the EC50 [4]?
Its EC50 is 1020 nM.

What about the “maximal increase of [35S]GTPγS binding (Emax)” value [4] of the same compound?
The value was 2.8 fold increase.

What about the “EMAX [fold over basal]” value ([4]; 500 pM [35S]GTPγS, 50 µM GDP) of the same compound?
Its value is 2.78 ± 0.06 fold over basal.

And the nH ([4]; Hill coefficient, Eqn 2)?
Its nH is 0.92 ± 0.03.
